We go through 14 compounds from ChEMBL document CHEMBL1154076, “New furanoflavanoids, intestinal alpha-glucosidase inhibitory and free-radical (DPPH) scavenging, activity from antihyperglycemic root extract of Derris indica (Lam.)” (Bioorg Med Chem, 2009).

A short description of assay [1]: Inhibition of rat alpha-glucosidase assessed as p-nitrophenol release at 50 ug/ml. In a few lines: (§1)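 Crude enzyme is the sonicated supernatant of rat intestinal acetone powder in normal saline (100:1 w/v). Sample (5 mg/mL DMSO stock) in 100 mM phosphate buffer, pH 6.8, is preincubated 5 min with enzyme. p-Nitrophenyl-α-D-glucopyranoside (5 mM solution) is added, and p-nitrophenol is read at 405 nm after 5 min. Blanks omit substrate; the control is DMSO. Inhibition % = (1 − B/A) × 100. IC50 is taken by log regression over ≥5 dilutions. n = 3.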

Assay [2] concerns Radical scavenging activity. Put plainly: Antioxidant activity assessed as DPPH radical scavenging activity. The assay is classed as functional. In a few lines: (§2)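 DPPH (0.5 mM solution in absolute ethanol) is mixed with test sample (1 mg/mL DMSO stock) in 0.1 M Tris-HCl, pH 7.4. The mixture is shaken, kept in the dark for 30 min, and read at 517 nm. Scavenging % = (1 − B/A) × 100 versus a no-sample control. SC50 comes from logarithmic regression over at least five dilutions. n = 3.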
A general note: Loss of DPPH colour is used to gauge radical scavenging.

The test system of assay [3] is Radical scavenging activity. The assay can be described thus: Antioxidant activity against DPPH radical assessed as concentration required for 50% scavenging activity. The assay is classed as functional. The gist of the method:
as §2

The species named for assay [4] is Rattus norvegicus. Put plainly: Inhibition of rat alpha-glucosidase assessed as p-nitrophenol release. In a few lines:
as §1

Molecules are shown by their SMILES. The source made the active and inactive calls. No cut-off for these calls is given here.

Regarding `O=c1c(O)c(-c2ccc(O)c(O)c2)oc2c1ccc1occc12`, the Inhibition (usually the share of the control response that was lost under treatment) in assay [1] stood at 37.9%. Further, in assay [2], the Scavenging came to 64.9%. Moreover, the Activity in assay [3] turned out to be 21 µM.

For the compound `O=c1cc(-c2ccc(O)c(O)c2)oc2c1ccc1occc12`, the Activity in assay [4] was 335 µM; in assay [3] it was 84.6 µM. Moreover, in assay [1], the Inhibition is given as 25.6%. For the same compound, in assay [2], the Scavenging turned out to be 55.1%.

With `COc1c(-c2ccc3c(c2)OCO3)oc2cc(O)ccc2c1=O`, in assay [1], the Inhibition turned out to be 36%. In addition, in assay [2], the Scavenging was 68.3%. For the same compound, the Activity in assay [3] was 39 µM.

Consider `COc1ccc(-c2cc(=O)c3c(O)cc(OC)cc3o2)cc1` [APIGENIN DIMETHYLETHER], for which the Inhibition in assay [1] came to 4.4%. The SC50 result in assay [2] was “inactive”.

On to `COc1ccc2c(=O)c(OC)c(-c3ccc(OC)c(OC)c3)oc2c1` [FISETIN TETRAMETHYL ETHER], for which the Inhibition in assay [1] is on record as 19.7%. Moreover, the SC50 result in assay [2] is “inactive”.

Turning to `COc1c(-c2ccccc2)oc2c(ccc3occc32)c1=O` [KARANJIN], the Inhibition in assay [1] was 26.3%. The SC50 entry in assay [2] was “inactive”.

Take `COc1c(C(=O)/C=C(\O)c2ccc3c(c2)OCO3)ccc2occc12` [OVALITENONE]: in assay [1], the Inhibition amounted to 29.7%. The SC50 result in assay [2] was “inactive”.

As for `COc1c2ccoc2cc2oc(-c3ccccc3)cc(=O)c12` [PINNATIN], the Inhibition in assay [1] turned out to be 36.5%. Moreover, the SC50 entry in assay [2] was “inactive”.

Regarding `O=C(O)c1ccc2c(c1)OCO2` [PIPERONYLIC ACID], the Inhibition in assay [1] is reported as 18.4%. Besides, in assay [2], the Scavenging was 2.4%.

As for `COc1c(-c2ccc3c(c2)OCO3)oc2c3c(ccc2c1=O)OC(C)(C)C=C3` [PONGACHROMENE], the Inhibition in assay [1] is 22.8%. Further, the SC50 entry in assay [2] is “inactive”.

`O=c1cc(-c2ccc3c(c2)OCO3)oc2c1ccc1occc12` [PONGAGLABRONE]: the Inhibition in assay [1] came out at 8.6%. In addition, the SC50 result in assay [2] is “inactive”.

In the case of `COc1c(C(=O)/C=C(\O)c2ccccc2)ccc2occc12` [PONGAMOL], the Activity in assay [4] is 104 µM. For the same compound, the Inhibition in assay [1] was 58.2%. Besides, in assay [2], the Scavenging worked out at 11.2%.

Regarding `COc1c(-c2ccc3c(c2)OCO3)oc2c(ccc3occc32)c1=O` [PONGAPIN], the Inhibition in assay [1] is given as 21.4%. In assay [2], the SC50 result was “inactive”.

Regarding `COc1cc(O)c2c(=O)cc(-c3ccccc3)oc2c1` [TECHTOCHRYSIN], the Inhibition in assay [1] is on record as 28.7%. Besides, the SC50 entry in assay [2] was “inactive”.
